In ChEMBL document CHEMBL2429741 (J Med Chem, 2013):

Test system: Plasmodium falciparum
Experiment: Antimicrobial activity against chloroquine-resistant blood stage forms of Plasmodium falciparum Dd2 after 3 days by HRP2-based ELISA
Assay type: functional, organism-based
Conditions: Dd2, 72 h
In short: (§1)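 Sorbitol-synchronized ring-stage parasites (0.05% parasitemia, 1.5% hematocrit, O Rh+ erythrocytes) in RPMI 1640/HEPES/glutamine/gentamycin/0.5% Albumax, 37 °C, 5% CO2, 5% O2. Added to plates precoated with 3-fold compound dilutions from DMSO stocks; 3-day incubation; plates freeze-thawed twice; HRP2 ELISA. Chloroquine control each run. IC50 from nonlinear regression of log concentration-response; mean of two independent duplicate determinations.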

| SMILES | IC50 [nM] |
| --- | --- |
| O=C(CCC(c1ccc(F)c(F)c1)P(=O)(O)O)NO (stereo unspecified) | 65 |
| CN(O)C(=O)CCC(c1ccc(F)c(F)c1)P(=O)(O)O (stereo unspecified) | 40 |
| CN(O)C(=O)CCC(c1ccccc1)P(=O)(O)O (stereo unspecified) | 74 |
| O=C(CCC(c1ccccc1)P(=O)(O)O)NO (stereo unspecified) | 570 |
| CN(O)C(=O)CSC(c1ccccc1)P(=O)(O)O (racemic) | 75 |
| CN(O)C(=O)CSC(c1ccc(F)c(F)c1)P(=O)(O)O (racemic) | 88 |
| CN(O)C(=O)CSC(c1ccc(Cl)c(Cl)c1)P(=O)(O)O (racemic) | 85 |
| CN(O)C(=O)CSC(c1cccc2ccccc12)P(=O)(O)O (racemic) | 510 |
| Cc1ccc(C(SCC(=O)N(C)O)P(=O)(O)O)cc1 (racemic) | 95 |
| O=C(CSC(c1ccccc1)P(=O)(O)O)NO (racemic) | 3770 |
| O=C(CSC(c1ccc(F)c(F)c1)P(=O)(O)O)NO (racemic) | 330 |
| O=C(CSC(c1ccc(Cl)c(Cl)c1)P(=O)(O)O)NO (racemic) | 870 |

Test system: Plasmodium falciparum
Experiment: Antimicrobial activity against chloroquine-sensitive blood stage forms of Plasmodium falciparum 3D7 after 3 days by HRP2-based ELISA
Assay type: functional, organism-based
Conditions: 3D7, 72 h
In short: as §1

| SMILES | IC50 [nM] |
| --- | --- |
| O=C(CCC(c1ccc(F)c(F)c1)P(=O)(O)O)NO (stereo unspecified) | 75 |
| CN(O)C(=O)CCC(c1ccc(F)c(F)c1)P(=O)(O)O (stereo unspecified) | 122 |
| CN(O)C(=O)CCC(c1ccccc1)P(=O)(O)O (stereo unspecified) | 90 |
| O=C(CCC(c1ccccc1)P(=O)(O)O)NO (stereo unspecified) | 400 |
| O=C(COC(c1ccc(F)c(F)c1)P(=O)(O)O)NO (stereo unspecified) | > 50000 |
| CN(O)C(=O)CSC(c1ccccc1)P(=O)(O)O (racemic) | 30 |
| CN(O)C(=O)CSC(c1ccc(F)c(F)c1)P(=O)(O)O (racemic) | 111 |
| CN(O)C(=O)CSC(c1ccc(Cl)c(Cl)c1)P(=O)(O)O (racemic) | 91 |
| CN(O)C(=O)CSC(c1cccc2ccccc12)P(=O)(O)O (racemic) | 380 |
| Cc1ccc(C(SCC(=O)N(C)O)P(=O)(O)O)cc1 (racemic) | 111 |
| O=C(CSC(c1ccccc1)P(=O)(O)O)NO (racemic) | 2900 |
| O=C(CSC(c1ccc(F)c(F)c1)P(=O)(O)O)NO (racemic) | 160 |
| O=C(CSC(c1ccc(Cl)c(Cl)c1)P(=O)(O)O)NO (racemic) | 540 |

Test system: not listed separately
Experiment: Inhibition of Plasmodium falciparum IspC expressed in recombinant Escherichia coli M15 by photometric assay
Conditions: not given
In short: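 His-tagged enzyme from E. coli M15 pREP4 pQEIspCplasart20, induced with 1 mM IPTG overnight at 30 °C, Ni-imidazole purified, about 95% pure. Inhibitor 1:3 over about 200–0.003 μM. DXP start, final 0.5–5.0 mM. 340 nm, room temperature. Nonlinear-regression IC50, ≥8 points.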

| SMILES | IC50 [nM] | Ki [nM] |
| --- | --- | --- |
| O=C(CCC(c1ccc(F)c(F)c1)P(=O)(O)O)NO (stereo unspecified) | 3.9 | – |
| CN(O)C(=O)CCC(c1cccc2ccccc12)P(=O)(O)O (stereo unspecified) | 9.4 | – |
| CN(O)C(=O)CCC(c1ccc(F)c(F)c1)P(=O)(O)O (stereo unspecified) | 3.4 | – |
| CN(O)C(=O)CCC(c1ccc(Cl)c(Cl)c1)P(=O)(O)O (stereo unspecified) | 2.8 | – |
| CN(O)C(=O)CCC(c1ccccc1)P(=O)(O)O (stereo unspecified) | 3.1 | – |
| Cc1ccc(C(CCC(=O)N(C)O)P(=O)(O)O)cc1 (stereo unspecified) | 14 | – |
| CN(O)C(=O)COC(c1ccccc1)P(=O)(O)O (stereo unspecified) | 37 | – |
| CN(O)C(=O)COC(c1cccc2ccccc12)P(=O)(O)O (stereo unspecified) | 39 | – |
| CN(O)C(=O)COC(c1ccc(F)c(F)c1)P(=O)(O)O (stereo unspecified) | 12 | – |
| CN(O)C(=O)COC(c1ccc(Cl)c(Cl)c1)P(=O)(O)O (stereo unspecified) | 14 | – |
| Cc1ccc(C(OCC(=O)N(C)O)P(=O)(O)O)cc1 (stereo unspecified) | 25 | – |
| O=C(COC(c1ccccc1)P(=O)(O)O)NO (stereo unspecified) | 1500 | – |
| CN(O)C(=O)CS[C@@H](c1ccccc1)P(=O)(O)O | 9.4 | 1.7 |
| CN(O)C(=O)CS[C@H](c1ccccc1)P(=O)(O)O | 12000 | 2200 |
| O=C(CCC(c1ccccc1)P(=O)(O)O)NO (stereo unspecified) | 12 | – |
| O=C(COC(c1ccc(F)c(F)c1)P(=O)(O)O)NO (stereo unspecified) | 3900 | – |
| CN(O)C(=O)CSC(c1ccccc1)P(=O)(O)O (racemic) | 24 | 4.4 |
| CN(O)C(=O)CSC(c1ccc(F)c(F)c1)P(=O)(O)O (racemic) | 14 | – |
| CN(O)C(=O)CSC(c1ccc(Cl)c(Cl)c1)P(=O)(O)O (racemic) | 4.5 | – |
| CN(O)C(=O)CSC(c1cccc2ccccc12)P(=O)(O)O (racemic) | 9.8 | – |
| Cc1ccc(C(SCC(=O)N(C)O)P(=O)(O)O)cc1 (racemic) | 18 | – |
| O=C(CSC(c1ccccc1)P(=O)(O)O)NO (racemic) | 110 | – |
| O=C(CSC(c1ccc(F)c(F)c1)P(=O)(O)O)NO (racemic) | 15 | – |
| O=C(CSC(c1ccc(Cl)c(Cl)c1)P(=O)(O)O)NO (racemic) | 200 | – |

Molecular target: T1, 1-deoxy-D-xylulose 5-phosphate reductoisomerase (Mycobacterium tuberculosis, UniProt P9WNS1)
T1 sequence (P9WNS1 whole entry): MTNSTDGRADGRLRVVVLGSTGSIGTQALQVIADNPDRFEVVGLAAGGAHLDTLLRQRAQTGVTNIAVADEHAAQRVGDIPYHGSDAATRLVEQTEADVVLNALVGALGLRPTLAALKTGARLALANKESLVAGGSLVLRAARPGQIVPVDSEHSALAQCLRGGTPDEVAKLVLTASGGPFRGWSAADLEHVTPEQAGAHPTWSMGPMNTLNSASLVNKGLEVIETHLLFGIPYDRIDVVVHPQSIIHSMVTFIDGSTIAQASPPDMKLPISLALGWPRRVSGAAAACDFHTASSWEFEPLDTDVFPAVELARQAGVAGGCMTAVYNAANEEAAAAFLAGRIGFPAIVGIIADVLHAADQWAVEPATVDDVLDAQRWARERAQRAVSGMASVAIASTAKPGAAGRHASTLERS
Experiment: Inhibition of Mycobacterium tuberculosis IspC by photometric assay
Conditions: not given
In short: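 Photometric NADPH-consumption assay at pH 7.6 (Tris) with 5 mM MgCl2, 5 mM DTT, 0.5 mM NADPH and 0.02 U IspC. Inhibitor 1:3 series covered about 200–0.003 μM. Started with 1-deoxy-D-xylulose 5-phosphate (0.5–5.0 mM final); A340 read at room temperature.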

| SMILES | IC50 [nM] |
| --- | --- |
| O=C(CCC(c1ccc(F)c(F)c1)P(=O)(O)O)NO (stereo unspecified) | 3400 |
| CN(O)C(=O)CCC(c1cccc2ccccc12)P(=O)(O)O (stereo unspecified) | 13000 |
| CN(O)C(=O)CCC(c1ccc(F)c(F)c1)P(=O)(O)O (stereo unspecified) | 770 |
| CN(O)C(=O)CCC(c1ccc(Cl)c(Cl)c1)P(=O)(O)O (stereo unspecified) | 280 |
| CN(O)C(=O)CCC(c1ccccc1)P(=O)(O)O (stereo unspecified) | 2000 |
| Cc1ccc(C(CCC(=O)N(C)O)P(=O)(O)O)cc1 (stereo unspecified) | 1800 |
| CN(O)C(=O)COC(c1ccccc1)P(=O)(O)O (stereo unspecified) | 16000 |
| CN(O)C(=O)COC(c1cccc2ccccc12)P(=O)(O)O (stereo unspecified) | 15000 |
| CN(O)C(=O)COC(c1ccc(F)c(F)c1)P(=O)(O)O (stereo unspecified) | 4600 |
| CN(O)C(=O)COC(c1ccc(Cl)c(Cl)c1)P(=O)(O)O (stereo unspecified) | 1600 |
| Cc1ccc(C(OCC(=O)N(C)O)P(=O)(O)O)cc1 (stereo unspecified) | 4000 |
| O=C(COC(c1ccccc1)P(=O)(O)O)NO (stereo unspecified) | 466000 |
| CN(O)C(=O)CS[C@@H](c1ccccc1)P(=O)(O)O | 120 |
| CN(O)C(=O)CS[C@H](c1ccccc1)P(=O)(O)O | 83000 |
| O=C(CCC(c1ccccc1)P(=O)(O)O)NO (stereo unspecified) | 14000 |
| O=C(COC(c1ccc(F)c(F)c1)P(=O)(O)O)NO (stereo unspecified) | > 500000 |
| CN(O)C(=O)CSC(c1ccccc1)P(=O)(O)O (racemic) | 280 |
| CN(O)C(=O)CSC(c1ccc(F)c(F)c1)P(=O)(O)O (racemic) | 42 |
| CN(O)C(=O)CSC(c1ccc(Cl)c(Cl)c1)P(=O)(O)O (racemic) | 9.2 |
| CN(O)C(=O)CSC(c1cccc2ccccc12)P(=O)(O)O (racemic) | 550 |
| Cc1ccc(C(SCC(=O)N(C)O)P(=O)(O)O)cc1 (racemic) | 110 |
| O=C(CSC(c1ccccc1)P(=O)(O)O)NO (racemic) | 15000 |
| O=C(CSC(c1ccc(F)c(F)c1)P(=O)(O)O)NO (racemic) | 1700 |
| O=C(CSC(c1ccc(Cl)c(Cl)c1)P(=O)(O)O)NO (racemic) | 720 |

Test system: not listed separately
Experiment: Inhibition of Escherichia coli IspC by photometric assay
Conditions: not given
In short: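 NADPH-coupled photometric read at 340 nm, room temperature. Inhibitor 1:3 dilutions over about 200–0.003 μM. Started with 1-deoxy-D-xylulose 5-phosphate, final 0.5–5.0 mM. IC50 from nonlinear regression of ≥8 points, mean ± SD; generally 2–3 independent determinations.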

| SMILES | IC50 [nM] |
| --- | --- |
| O=C(CCC(c1ccc(F)c(F)c1)P(=O)(O)O)NO (stereo unspecified) | 178 |
| CN(O)C(=O)CCC(c1cccc2ccccc12)P(=O)(O)O (stereo unspecified) | 3830 |
| CN(O)C(=O)CCC(c1ccc(F)c(F)c1)P(=O)(O)O (stereo unspecified) | 117 |
| CN(O)C(=O)CCC(c1ccc(Cl)c(Cl)c1)P(=O)(O)O (stereo unspecified) | 208 |
| CN(O)C(=O)CCC(c1ccccc1)P(=O)(O)O (stereo unspecified) | 243 |
| Cc1ccc(C(CCC(=O)N(C)O)P(=O)(O)O)cc1 (stereo unspecified) | 286 |
| CN(O)C(=O)COC(c1ccccc1)P(=O)(O)O (stereo unspecified) | 940 |
| CN(O)C(=O)COC(c1cccc2ccccc12)P(=O)(O)O (stereo unspecified) | 4600 |
| CN(O)C(=O)COC(c1ccc(F)c(F)c1)P(=O)(O)O (stereo unspecified) | 240 |
| CN(O)C(=O)COC(c1ccc(Cl)c(Cl)c1)P(=O)(O)O (stereo unspecified) | 200 |
| Cc1ccc(C(OCC(=O)N(C)O)P(=O)(O)O)cc1 (stereo unspecified) | 320 |
| O=C(COC(c1ccccc1)P(=O)(O)O)NO (stereo unspecified) | 20000 |
| CN(O)C(=O)CS[C@@H](c1ccccc1)P(=O)(O)O | 5.1 |
| CN(O)C(=O)CS[C@H](c1ccccc1)P(=O)(O)O | 4000 |
| O=C(CCC(c1ccccc1)P(=O)(O)O)NO (stereo unspecified) | 592 |
| O=C(COC(c1ccc(F)c(F)c1)P(=O)(O)O)NO (stereo unspecified) | 49000 |
| CN(O)C(=O)CSC(c1ccccc1)P(=O)(O)O (racemic) | 8.2 |
| CN(O)C(=O)CSC(c1ccc(F)c(F)c1)P(=O)(O)O (racemic) | 8.5 |
| CN(O)C(=O)CSC(c1ccc(Cl)c(Cl)c1)P(=O)(O)O (racemic) | 5.9 |
| CN(O)C(=O)CSC(c1cccc2ccccc12)P(=O)(O)O (racemic) | 140 |
| Cc1ccc(C(SCC(=O)N(C)O)P(=O)(O)O)cc1 (racemic) | 33 |
| O=C(CSC(c1ccccc1)P(=O)(O)O)NO (racemic) | 600 |
| O=C(CSC(c1ccc(F)c(F)c1)P(=O)(O)O)NO (racemic) | 77 |
| O=C(CSC(c1ccc(Cl)c(Cl)c1)P(=O)(O)O)NO (racemic) | 44 |
| O=CN(O)CCCP(=O)(O)O [FOSMIDOMYCIN] | 221 |
